Active and inactive are the calls of the source. The rule behind the calls is not given here.
Tests used:
Rat1 [1] = assay: Cytotoxicity against rat immortalized Rat1 cells assessed as reduction of cell viability at 30 uM after 48 hrs by MTT assay; assay type: cell-based; conditions: rat1, 48 h
In short: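 Exponentially growing rat fibroblasts given compound at 30 μM; viability assessed by MTT test after 48 h.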

Rat1 [2] = assay: Cytotoxicity against rat immortalized Rat1 cells after 48 hrs by MTT assay; assay type: cell-based; conditions: for IC50: Rattus norvegicus, Rat1, 48 h; for Activity: rat, rat1, 48 h
Rat1 [3] = assay: Antioxidant activity in rat immortalized Rat1 cells assessed as inhibition of hydrogen peroxide-induced reactive oxygen species production by measuring conversion of 2',7'-dichlorofluorescin diacetate into 2',7'-dichlorofluorescein at 30 uM treated 48 hrs before H2O2 challenge measured after 15 mins by fluorescence assay; assay type: functional, cell-based
In short: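 Immortalized rat fibroblasts pre-treated 48 h with compound (30 μM), then exposed to 100 μM H2O2 for 15 min; intracellular ROS read as DCF fluorescence from DCFH-DA oxidation. Basal (no H2O2) levels also measured. Values expressed as % of fluorescence in untreated control cells (set at 100).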

Compound	Activity (Rat1 [1])	IC50 (Rat1 [2])	Activity (Rat1 [2])	inhibition (Rat1 [3])
COc1cc(C2Oc3cc(-c4oc5cc(O)cc(O)c5c(=O)c4O)ccc3OC2CO)ccc1O (mixture of isomers) [DEHYDROSILYLBIN]	Non-toxic	155 µM	Dose-dependent effect	Active
COc1cc(C2Oc3cc([C@H]4Oc5cc(O)cc(O)c5C(=O)[C@@H]4O)ccc3OC2CO)ccc1O (mixture of isomers) [SILIBININ]	Non-toxic	162 µM	Dose-dependent effect	Active
